Results on 3 compounds are retold here after ChEMBL document CHEMBL1127320, “Dual-action cephalosporins incorporating a 3'-tertiary-amine-linked quinolone” (J Med Chem, 1994).

Series [1] concerns the target T1, Penicillin-binding protein 1B (Escherichia coli K-12) (UniProt P02919).
T1 sequence (whole entry): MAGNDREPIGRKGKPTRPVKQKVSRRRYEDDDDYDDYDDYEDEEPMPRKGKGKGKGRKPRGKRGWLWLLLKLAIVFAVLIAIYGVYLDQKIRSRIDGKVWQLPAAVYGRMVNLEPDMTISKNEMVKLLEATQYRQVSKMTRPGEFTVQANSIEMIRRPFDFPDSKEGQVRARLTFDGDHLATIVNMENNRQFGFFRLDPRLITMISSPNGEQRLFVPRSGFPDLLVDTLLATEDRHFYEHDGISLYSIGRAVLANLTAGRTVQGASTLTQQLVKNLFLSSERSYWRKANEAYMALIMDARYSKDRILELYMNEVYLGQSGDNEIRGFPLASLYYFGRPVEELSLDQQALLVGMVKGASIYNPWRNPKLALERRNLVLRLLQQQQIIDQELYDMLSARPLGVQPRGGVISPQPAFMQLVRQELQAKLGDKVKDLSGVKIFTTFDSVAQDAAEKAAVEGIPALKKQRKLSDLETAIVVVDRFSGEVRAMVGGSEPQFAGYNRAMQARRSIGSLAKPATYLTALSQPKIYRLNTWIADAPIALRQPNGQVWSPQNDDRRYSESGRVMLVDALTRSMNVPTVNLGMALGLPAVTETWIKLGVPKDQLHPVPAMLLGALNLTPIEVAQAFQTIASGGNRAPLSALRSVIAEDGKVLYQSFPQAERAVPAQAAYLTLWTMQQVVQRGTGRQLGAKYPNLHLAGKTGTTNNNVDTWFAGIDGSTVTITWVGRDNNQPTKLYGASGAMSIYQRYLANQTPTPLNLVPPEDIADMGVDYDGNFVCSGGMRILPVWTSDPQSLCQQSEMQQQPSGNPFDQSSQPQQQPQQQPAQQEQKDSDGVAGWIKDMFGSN
Description: Affinity for penicillin binding protein 1b of Escherichia coli UB1005 (DC0) was evaluated. Also on record: unit not given here. In a few lines:
(§1)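 Solubilised membranes from sonicated E. coli UB1005 served as the binding-protein source. Binding was read as inhibition of [14C]penicillin G binding.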

Series [2] concerns the target T2, Peptidoglycan D,D-transpeptidase MrdA (Escherichia coli K-12) (UniProt P0AD65).
T2 sequence (whole entry): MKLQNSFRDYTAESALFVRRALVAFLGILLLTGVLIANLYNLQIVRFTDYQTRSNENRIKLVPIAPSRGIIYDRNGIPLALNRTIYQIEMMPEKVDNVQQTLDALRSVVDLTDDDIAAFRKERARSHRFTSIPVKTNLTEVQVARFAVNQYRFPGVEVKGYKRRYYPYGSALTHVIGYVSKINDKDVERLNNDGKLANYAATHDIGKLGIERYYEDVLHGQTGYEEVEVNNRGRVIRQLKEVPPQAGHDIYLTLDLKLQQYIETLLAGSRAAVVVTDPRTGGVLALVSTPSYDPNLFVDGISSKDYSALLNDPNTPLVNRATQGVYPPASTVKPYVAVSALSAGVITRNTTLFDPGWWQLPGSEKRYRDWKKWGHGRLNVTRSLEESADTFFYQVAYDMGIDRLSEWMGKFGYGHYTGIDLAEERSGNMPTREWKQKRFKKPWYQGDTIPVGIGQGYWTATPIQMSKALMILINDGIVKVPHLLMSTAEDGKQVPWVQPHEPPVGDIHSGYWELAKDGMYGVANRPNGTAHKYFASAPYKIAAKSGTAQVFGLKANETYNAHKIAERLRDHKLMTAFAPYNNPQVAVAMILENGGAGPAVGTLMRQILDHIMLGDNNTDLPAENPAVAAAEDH
Description: Affinity for penicillin binding protein 2 of Escherichia coli UB1005 (DC0) was evaluated. Also on record: unit not given here. In a few lines:
as §1

Series [3] has as its system Escherichia coli. Description: Minimum inhibitory concentration against E. coli UB1005 (DC0).
The target of series [4] is T3, Penicillin-binding protein 1A (Escherichia coli K-12) (UniProt P02918).
T3 sequence (whole entry): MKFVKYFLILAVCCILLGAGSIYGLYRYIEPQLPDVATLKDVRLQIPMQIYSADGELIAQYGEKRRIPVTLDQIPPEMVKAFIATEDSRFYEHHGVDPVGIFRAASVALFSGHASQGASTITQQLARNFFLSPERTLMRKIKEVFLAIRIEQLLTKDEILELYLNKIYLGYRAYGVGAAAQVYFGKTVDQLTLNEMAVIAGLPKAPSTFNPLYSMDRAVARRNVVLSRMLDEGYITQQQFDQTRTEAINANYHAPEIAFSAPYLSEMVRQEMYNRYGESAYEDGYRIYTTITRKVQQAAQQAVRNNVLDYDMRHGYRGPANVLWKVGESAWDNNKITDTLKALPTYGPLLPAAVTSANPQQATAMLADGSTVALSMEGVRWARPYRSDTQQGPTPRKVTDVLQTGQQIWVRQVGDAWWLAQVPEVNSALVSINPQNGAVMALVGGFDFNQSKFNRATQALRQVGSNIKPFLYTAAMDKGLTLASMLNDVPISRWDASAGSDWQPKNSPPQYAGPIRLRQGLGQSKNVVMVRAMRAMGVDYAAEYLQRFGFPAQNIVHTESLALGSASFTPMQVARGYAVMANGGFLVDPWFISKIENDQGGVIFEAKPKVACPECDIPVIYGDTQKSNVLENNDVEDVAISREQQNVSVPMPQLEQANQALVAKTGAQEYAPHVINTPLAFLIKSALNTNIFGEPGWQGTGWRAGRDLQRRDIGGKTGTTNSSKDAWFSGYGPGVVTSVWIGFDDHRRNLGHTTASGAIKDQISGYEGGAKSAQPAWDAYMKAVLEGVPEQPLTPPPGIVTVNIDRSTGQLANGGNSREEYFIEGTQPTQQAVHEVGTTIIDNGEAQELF
Description: Affinity against penicillin binding protein 1a of Escherichia coli UB1005 (DC0) was evaluated. A digest of the protocol:
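Solubilized membranes from sonicated E. coli UB1005 were used. Binding to penicillin-binding proteins was measured as inhibition of [14C]penicillin G binding.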

A further series has as its system Proteus mirabilis. Description: In vitro minimum inhibitory concentration was measured against Proteus mirabilis 90 strain. The class given is functional. A digest of the protocol: (§2)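 Streptococci were tested on brain heart infusion agar plus 20 units/mL catalase, Proteus on Mueller-Hinton with 3% agar, and others on Mueller-Hinton agar. Inocula were 100-fold-diluted overnight cultures, about 3 × 10^4 CFU/spot, read after overnight incubation at 36 °C.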

Series [5] concerns the target T3, Penicillin-binding protein 1A (Escherichia coli K-12). Description: Affinity for penicillin binding protein 1a of Escherichia coli UB1005 (DC0) was evaluated. Also on record: unit not given here. In a few lines:
as §1

The subject of series [6] is Enterobacter cloacae. Description: In vitro minimum inhibitory concentration was measured against Enterobacter cloacae p99 (beta lactamase producer) strain. It counts as functional.
Another series relates to Enterococcus faecalis. Description: In vitro minimum inhibitory concentration was measured against Enterococcus faecalis ATCC 29212 strain. The class given is functional. In a few lines:
as §2

For series [7], the system named is Escherichia coli. Description: In vitro minimum inhibitory concentration was measured against Escherichia coli TEM-1 (Beta lactamase producer) strain. The class given is functional. A digest of the protocol:
as §2

The subject of series [8] is Enterobacter cloacae. Description: In vitro minimum inhibitory concentration was measured against Enterobacter cloacae 5699 strain. It counts as functional.
In a further series the test system is Proteus vulgaris. Description: In vitro minimum inhibitory concentration was measured against Proteus vulgaris 1028BC (beta lactamase producer) strain. It counts as functional. In a few lines: as §2
Series [9] relates to Pseudomonas aeruginosa. Description: In vitro minimum inhibitory concentration was measured against Pseudomonas aeruginosa 18S/H strain. The class given is functional. A digest of the protocol:
as §2

For series [10], the system named is Staphylococcus aureus. Description: In vitro minimum inhibitory concentration was measured against Staphylococcus aureus 67-0 (Methicillin resistant) strain. It counts as functional.
The test system of another series is Citrobacter freundii. Description: In vitro minimum inhibitory concentration was measured against Citrobacter freundii BS-16 (beta lactamase producer) strain. The class given is functional. In a few lines: (§3)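 MICs were determined by agar dilution with 2-fold dilutions giving final 128–0.0156 µg/mL, extended to 0.000977 µg/mL where needed. Streptococci were tested on brain heart infusion agar plus 20 units/mL catalase, Proteus on Mueller-Hinton with 3% agar, and others on Mueller-Hinton agar. Inocula were 100-fold-diluted overnight cultures, about 3 × 10^4 CFU/spot, read after overnight incubation at 36 °C.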

For a further series, the system named is Serratia marcescens. Description: In vitro minimum inhibitory concentration was measured against Serratia marcescens 1071(beta lactamase producer) strain. The class given is functional. A digest of the protocol: as §2
The subject of series [11] is Penicillin-binding protein 3 (Escherichia coli). Description: Affinity for penicillin binding protein 3 of Escherichia coli UB1005 (DC0) was evaluated. Also on record: unit not given here.
For series [12], the system named is Staphylococcus aureus. Description: In vitro minimum inhibitory concentration was measured against Staphylococcus aureus smith strain. It counts as functional.
Series [13] relates to Pseudomonas aeruginosa. Description: In vitro minimum inhibitory concentration was measured against Pseudomonas aeruginosa 8780 strain. The class given is functional. In a few lines: as §2
The subject of series [14] is Escherichia coli. Description: Minimum inhibitory concentration for DC2, a permeability mutant. A digest of the protocol:
as §3

A short description of series [15]: Half life was measured as degradation by HPLC analysis. It counts as ADME.
For a further series, the system named is Streptococcus pneumoniae. Description: In vitro minimum inhibitory concentration was measured against Streptococcus pneumoniae 6301 strain. The class given is functional. A digest of the protocol: as §2
Series [16] has as its system Staphylococcus aureus. Description: In vitro minimum inhibitory concentration was measured against Staphylococcus aureus 753 (Methicillin resistant) strain. It counts as functional.
The subject of a further series is Micrococcus luteus. Description: In vitro minimum inhibitory concentration was measured against Micrococcus luteus ATCC 9341 strain. It counts as functional. In a few lines:
as §2

The test system of series [17] is Escherichia coli. Description: In vitro minimum inhibitory concentration was measured against Escherichia coli ATCC 25922 strain.; (</=). It counts as functional. In a few lines: as §3
Series [18] concerns Escherichia coli. Description: In vitro minimum inhibitory concentration was measured against Escherichia coli 257 strain; (</=). The class given is functional. In a few lines: as §3
The test system of a further series is Klebsiella pneumoniae. Description: In vitro minimum inhibitory concentration was measured against Klebsiella pneumoniae A strain. It counts as functional. In a few lines: as §2
The subject of a further series is Streptococcus pyogenes. Description: In vitro minimum inhibitory concentration was measured against Streptococcus pyogenes 4 strain. The class given is functional. A digest of the protocol: as §2
In series [19] the test system is Escherichia coli. Description: In vitro minimum inhibitory concentration was measured against Escherichia coli 257 strain. It counts as functional. In a few lines: as §2
The subject of series [20] is Penicillin-binding protein 3 (Escherichia coli). Description: Affinity for penicillin binding protein 3 of Escherichia coli UB1005 (DC0) was evaluated.; (</=).

Each structure is given as a SMILES string. In brackets after ≈: the same amount, converted by molar mass.

Turning to `CCN1CCN(C(=O)N[C@@H](C(=O)N[C@@H]2C(=O)N3C(C(=O)O)=C(CSc4nnnn4C)CS[C@H]23)c2ccc(O)cc2)C(=O)C1=O`, the Binding affinity stood at 10 in series [1], 2 in series [2] and 10 in series [4]. Also, the MIC against Escherichia coli [3] came out at 0.031 µg/mL (≈ 0.048 µM).

The half-life is the time needed for the level to fall by half in the phase considered. As for `CCN1CCN(C(=O)N[C@@H](C(=O)N[C@@H]2C(=O)N3C(C(=O)O)=C(CN4CCN(c5cc6c(cc5F)c(=O)c(C(=O)O)cn6C5CC5)CC4)CS[C@H]23)c2ccc(O)cc2)C(=O)C1=O`, the MIC was 1 µg/mL (≈ 1.16 µM) in the series with Proteus mirabilis; no more than 0.016 µg/mL against Enterobacter cloacae [6]; 16 µg/mL (≈ 18.6 µM) in the series with Enterococcus faecalis; 0.031 µg/mL (≈ 0.036 µM) with Escherichia coli [7]; 0.125 µg/mL (≈ 0.145 µM) against Enterobacter cloacae [8]; 0.063 µg/mL (≈ 0.0732 µM) in the series on Proteus vulgaris. Besides, the MIC in the series with Pseudomonas aeruginosa [9] came out at 2 µg/mL (≈ 2.32 µM); in the series on Staphylococcus aureus [10] it was 16 µg/mL (≈ 18.6 µM); against Citrobacter freundii it was 0.063 µg/mL (≈ 0.0732 µM); with Serratia marcescens, 0.25 µg/mL (≈ 0.29 µM); against Staphylococcus aureus [12], 2 µg/mL (≈ 2.32 µM); with Pseudomonas aeruginosa [13] it was 8 µg/mL (≈ 9.29 µM). The MIC with Escherichia coli [14] was 0.25 µg/mL (≈ 0.29 µM); against Streptococcus pneumoniae, 0.125 µg/mL (≈ 0.145 µM); in the series on Staphylococcus aureus [16] it was 2 µg/mL (≈ 2.32 µM); with Micrococcus luteus it was 0.5 µg/mL (≈ 0.581 µM); in the series with Escherichia coli [17] it was less than 0.016 µg/mL; with Escherichia coli [18] it was less than 0.016 µg/mL. The MIC is 0.5 µg/mL (≈ 0.581 µM) in the series with Klebsiella pneumoniae and 0.125 µg/mL (≈ 0.145 µM) against Streptococcus pyogenes. Moreover, the Binding affinity in [1] was greater than 100; in [2] it was greater than 100; in series [5], greater than 100; in series [11], 2. The same compound gave a half-life in series [15] of 60 h.

`O=C(O)C1=C(CN2CCN(c3cc4c(cc3F)c(=O)c(C(=O)O)cn4C3CC3)CC2)CS[C@@H]2[C@H](NC(=O)[C@H](O)c3ccccc3)C(=O)N12`: the Binding affinity in [1] is greater than 100; in series [2], greater than 100; in [5], 100; in series [20], less than 0.1. The MIC against Enterobacter cloacae [6] was 0.031 µg/mL (≈ 0.0457 µM); against Escherichia coli [19], 0.125 µg/mL (≈ 0.184 µM); in the series on Escherichia coli [7], 0.125 µg/mL (≈ 0.184 µM); with Proteus vulgaris, 0.063 µg/mL (≈ 0.093 µM); with Escherichia coli [3], 4 µg/mL (≈ 5.9 µM); in the series on Citrobacter freundii it was 0.125 µg/mL (≈ 0.184 µM). Further, the MIC with Escherichia coli [14] came out at 2 µg/mL (≈ 2.95 µM); against Streptococcus pneumoniae it was 0.063 µg/mL (≈ 0.093 µM); with Micrococcus luteus, 0.031 µg/mL (≈ 0.0457 µM); against Streptococcus pyogenes it was 0.031 µg/mL (≈ 0.0457 µM).
